Consider 16 compounds from ChEMBL document CHEMBL1212889, “Novel antifungal agents: triazolopyridines as inhibitors of beta-1,6-glucan synthesis” (Bioorg Med Chem, 2010).

The solubility is the concentration that dissolves in the medium under given conditions. Low readings indicate little dissolved substance, high ones much dissolved substance. As a reminder, the MIC is the smallest concentration in the dilution series that meets the test's criterion for growth inhibition. As usually defined, the logD is lipophilicity at a set pH, counting ionised and neutral species.

Series [1] is described as follows: Solubility of the compound at pH 6.8. The format is physicochemical. Particulars: buffer. In a few lines: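 Water solubility measured at pH 6.8.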
The test system of series [2] is Saccharomyces cerevisiae. Description: Antimicrobial activity against Saccharomyces cerevisiae AY14 by microdilution assay. The format is functional. In short, it runs like this: (§1)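 CLSI broth microdilution, modified to incubate at 30 °C. MIC-0 is the lowest drug concentration giving an optically clear well. Table footnote: the endpoint was the lowest concentration producing a prominent reduction in turbidity. Drug range 0.004 to 128 µg/mL.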

Series [3] relates to Candida tropicalis. Description: Antimicrobial activity against Candida tropicalis TIMM 0313 by microdilution assay. The format is functional. In short, it runs like this:
as §1

Series [4] deals with Liver microsomes. Description: Metabolic stability in human liver microsomes. The format is ADME, Microsome. In a few lines:
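Compound at 1 µM final with human liver microsomes (0.5 mg/mL protein) in sodium phosphate buffer pH 7.4, preincubated 20 min at 37 °C. NADPH started the reaction, and MeOH stopped it after 30 min. Samples were centrifuged at 4 °C, and parent loss was measured by LC/MS/MS.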

The test system of series [5] is Pichia kudriavzevii. Description: Antimicrobial activity against Candida krusei TIMM 0269 by microdilution assay. The series is classed as functional. In a few lines: as §1
For orientation: Dilution methods test growth across graded concentrations, often in twofold steps.

Series [6] has as its system Candida albicans. Description: Antimicrobial activity against Candida albicans ATCC 24433 by microdilution assay. The format is functional. In short, it runs like this: as §1
The test system of series [7] is Nakaseomyces glabratus. Description: Antimicrobial activity against Candida glabrata IFO 0622 by microdilution assay. The format is functional. In a few lines: as §1
A short description of series [8]: Octanol-phosphate buffered saline partition coefficient, log D of the compound at pH 6.8. The format is physicochemical. In a few lines:
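Shake partition between 1-octanol and phosphate-buffered saline at pH 6.8. Layers were separated by centrifugation at 3000 rpm for 10 min, and each layer was assayed by LC/MS on a C18 column with an ammonium acetate (pH 4.5)/acetic acid–acetonitrile gradient. Log D was computed from the partition coefficient.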

The subject of series [9] is Candida albicans. Description: Antimicrobial activity against Candida albicans ATCC 24433 using alamar blue stain by microdilution assay. The format is functional. In short, it runs like this: (§2)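 Modified CLSI microdilution in RPMI 1640 with 0.165 M MOPS, plus alamar blue redox indicator. Inoculum was 1 × 10³ to 1 × 10⁴ cells/mL and incubation ran 18–72 h, both set per strain by growth speed, at 30 °C. OD570 was read and MIC-2 taken as the lowest concentration giving 50% absorbance reduction versus the drug-free control.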

For series [10], the system named is Candida tropicalis. Description: Antimicrobial activity against Candida tropicalis IAM 4965 using alamar blue stain by microdilution assay. The series is classed as functional. In a few lines: as §2
Series [11] relates to Saccharomyces cerevisiae. Description: Antimicrobial activity against Saccharomyces cerevisiae AY14 using alamar blue stain by microdilution assay. The series is classed as functional. In short, it runs like this: as §2
In series [12] the test system is Pichia kudriavzevii. Description: Antimicrobial activity against Candida krusei ATCC 44507 using alamar blue stain by microdilution assay. The series is classed as functional. In a few lines:
as §2

The test system of series [13] is Nakaseomyces glabratus. Description: Antimicrobial activity against Candida glabrata ATCC 48435 using alamar blue stain by microdilution assay. The format is functional. In short, it runs like this:
as §2
Background: Alamar Blue is a resazurin reagent that responds to reducing activity.

In brackets after ≈: the same amount, converted by molar mass. Where only a bound is given, the exact number is not on record here.

`OC(Cn1cncn1)(Cn1cncn1)c1ccc(F)cc1F` [FLUCONAZOLE] showed a solubility in [1] of over 2000 µg/mL. For the same compound, the MIC came to 4 µg/mL (≈ 13.1 µM) in series [2]; 0.25 µg/mL (≈ 0.816 µM) in series [3]; 16 µg/mL (≈ 52.2 µM) in series [5]; 0.25 µg/mL (≈ 0.816 µM) in [6]; 2 µg/mL (≈ 6.53 µM) in [7]. In addition, the Stability in [4] is reported as 96%.

`CCCCc1c(C)c(C#N)c2nc(C(C)(C)C)nn2c1N1CC[C@H](N(C)C)C1`: the solubility in [1] was 146 µg/mL (≈ 382 µM). The MIC in series [2] is 64 µg/mL (≈ 167 µM); in series [3], over 128 µg/mL; in [5], over 128 µg/mL; in series [6] it was over 128 µg/mL; in series [7], 32 µg/mL (≈ 83.6 µM). In addition, the Stability in [4] is 11%. Further, in series [8], the pH-dependent lipophilicity (logD) is 3.2.

With `Cc1c(-c2ccccc2)c(N2CC[C@H](N(C)C)C2)n2nc(C(C)(C)CO)nc2c1C#N`, in series [1], the solubility came out at 140 µg/mL (≈ 334 µM). In addition, the MIC in series [9] is over 4 µg/mL; in series [10], 0.25 µg/mL (≈ 0.597 µM); in series [11] it was 0.125 µg/mL (≈ 0.299 µM); in series [12], over 4 µg/mL; in series [13], 0.25 µg/mL (≈ 0.597 µM). Further, the Stability in series [4] is reported as 64%. For the same compound, in series [8], the log distribution coefficient (logD) is 1.8.

In series [1], `Cc1c(-c2ccccc2)c(N2CC[C@H](N(C)C)C2)n2cc(C(C)(C)C)nc2c1C#N` yielded a solubility of 27 µg/mL (≈ 67.2 µM). Also, the MIC was 4 µg/mL (≈ 9.96 µM) in series [9]; 4 µg/mL (≈ 9.96 µM) in series [10]; 0.125 µg/mL (≈ 0.311 µM) in series [11]; 4 µg/mL (≈ 9.96 µM) in [12]; 0.25 µg/mL (≈ 0.623 µM) in series [13]. This compound also registered a Stability in series [4] of 16%. Moreover, the logD in series [8] was found to be 3.

`Cc1c(-c2ccccc2)c(N2CC[C@H](N(C)C)C2)n2nc(C(C)(C)COCc3ccccc3)nc2c1C#N`: in series [1], the solubility is under 3 µg/mL. The MIC in series [9] is over 4 µg/mL; in [10], 0.125 µg/mL (≈ 0.246 µM); in [11], 0.063 µg/mL (≈ 0.124 µM); in series [12], over 4 µg/mL; in [13], 0.125 µg/mL (≈ 0.246 µM). In addition, the Stability in series [4] was 9%. In [8], this compound registered a logD of 3.8.

In turn, `Cc1c(-c2ccccc2)c(N2CC[C@H](N(C)C)C2)n2nc(C(C)(C)C)nc2c1C#N` showed a solubility in [1] of 16 µg/mL (≈ 39.7 µM). Moreover, the MIC in series [2] was at most 0.125 µg/mL; in series [3], 2 µg/mL (≈ 4.97 µM); in [9] it was over 4 µg/mL; in series [10], 0.25 µg/mL (≈ 0.621 µM); in [5] it was 16 µg/mL (≈ 39.7 µM); in series [11], 0.063 µg/mL (≈ 0.157 µM). Moreover, the MIC in series [12] is over 4 µg/mL; in series [6], over 128 µg/mL; in series [7], at most 0.125 µg/mL; in [13] it was 0.063 µg/mL (≈ 0.157 µM). The compound also came in with a Stability in [4] of 9%. This compound gave a logD in [8] of 3.1.

`Cc1c(-c2ccccc2)c(N2CC[C@H](N(C)C)C2)n2c(nc3ccccc32)c1C#N` came in with a solubility in series [1] of 5.3 µg/mL (≈ 13.4 µM). In addition, the minimal inhibitory concentration (MIC) in [2] was at most 0.125 µg/mL; in series [3], 0.5 µg/mL (≈ 1.26 µM); in [5] it was at most 0.125 µg/mL; in series [6], over 128 µg/mL; in series [7], at most 0.125 µg/mL. In [4], this compound came in with a Stability of 29%. The logD in series [8] amounted to 3.1.

With `CCN(CC)CCNc1c(-c2ccccc2)c(C)c(C#N)c2nc(C(C)(C)C)nn12`, in [1], the solubility came to 2 µg/mL (≈ 4.94 µM). Further, the MIC in series [2] was 0.5 µg/mL (≈ 1.24 µM); in series [3], over 128 µg/mL; in series [5], over 128 µg/mL; in [6] it was over 128 µg/mL; in series [7], 0.5 µg/mL (≈ 1.24 µM). Further, the Stability in series [4] is 10%. Also, the log distribution coefficient (logD) in series [8] was 3.3.

`CCc1nc2c(C#N)c(C)c(-c3ccccc3)c(N3CC[C@H](N(C)C)C3)n2n1` returned a solubility in [1] of 228 µg/mL (≈ 609 µM). The MIC in series [9] is over 4 µg/mL; in [10], 1 µg/mL (≈ 2.67 µM); in series [11], 0.063 µg/mL (≈ 0.168 µM); in series [12] it was over 4 µg/mL; in series [13], 0.125 µg/mL (≈ 0.334 µM). In series [4], this compound returned a Stability of 54%. In series [8], this compound registered a log distribution coefficient (logD) of 2.1.

With `Cc1c(-c2ccccc2)c(N2CC[C@H](N(C)C)C2)n2nc(-c3ccccc3)nc2c1C#N`, the MIC in series [2], in series [3], in [5], in series [6] and in series [7] was over 128 µg/mL in each case.

Turning to `Cc1c(-c2ccccc2)c(N2CC[C@H](N(C)C)C2)n2nc(C(C)(C)C)cc2c1C#N`, in series [1], the solubility is under 2 µg/mL. In addition, the MIC in [9] stood at 4 µg/mL (≈ 9.96 µM); in series [10], 1 µg/mL (≈ 2.49 µM); in series [11] it was 1 µg/mL (≈ 2.49 µM); in series [12] it was 4 µg/mL (≈ 9.96 µM); in series [13] it was 1 µg/mL (≈ 2.49 µM). The compound further gave a Stability in [4] of 12%. The same compound gave a logD in series [8] of 4.8.

On to `CCCCc1c(C)c(C#N)c2nc3ccccc3n2c1N1CC[C@H](N(C)C)C1`, for which the solubility in series [1] stood at 26 µg/mL (≈ 69.2 µM). Moreover, the MIC was 0.25 µg/mL (≈ 0.666 µM) in series [2]; 0.5 µg/mL (≈ 1.33 µM) in [3]; 0.5 µg/mL (≈ 1.33 µM) in series [5]; over 128 µg/mL in [6]; at most 0.125 µg/mL in [7]. The Stability in series [4] is reported as 57%. The same compound yielded a logD in [8] of 3.2.

In [1], `Cc1c(-c2ccccc2)c(N2CC[C@H](N(C)C)C2)n2nc(C3CC3)nc2c1C#N` had a solubility of 57 µg/mL (≈ 147 µM). Moreover, the MIC is over 4 µg/mL in series [9]; 1 µg/mL (≈ 2.59 µM) in series [10]; 0.032 µg/mL (≈ 0.0828 µM) in [11]; over 4 µg/mL in series [12]; 0.063 µg/mL (≈ 0.163 µM) in series [13]. Further, the Stability in series [4] is 48%. Further, the log distribution coefficient (logD) in series [8] is 2.4.

Take `CCCCc1nc2c(C#N)c(C)c(-c3ccccc3)c(N3CC[C@H](N(C)C)C3)n2n1`: the solubility in series [1] stood at 33 µg/mL (≈ 82 µM). Further, the MIC in [2] is 2 µg/mL (≈ 4.97 µM); in series [3] it was over 64 µg/mL; in series [5], over 64 µg/mL; in series [6], over 128 µg/mL; in series [7], 1 µg/mL (≈ 2.48 µM). Also, the Stability in [4] was 5%. In series [8], this compound came in with a logD of 3.2.

The compound `Cc1nc2c(C#N)c(C)c(-c3ccccc3)c(N3CC[C@H](N(C)C)C3)n2n1` displayed a solubility in [1] of 376 µg/mL (≈ 1040 µM). In addition, the MIC in series [2] is 8 µg/mL (≈ 22.2 µM); in series [3], over 128 µg/mL; in series [5], over 128 µg/mL; in series [6], over 128 µg/mL; in series [7], 2 µg/mL (≈ 5.55 µM). The compound further had a Stability in series [4] of 84%. This compound also displayed a log distribution coefficient (logD) in series [8] of 1.7.

For `Cc1cn2c(N3CC[C@H](N(C)C)C3)c(-c3ccccc3)c(C)c(C#N)c2n1`, in [1], the solubility came to 356 µg/mL (≈ 990 µM). For the same compound, the MIC was over 4 µg/mL in series [9]; over 4 µg/mL in [10]; 1 µg/mL (≈ 2.78 µM) in [11]; over 4 µg/mL in series [12]; 0.5 µg/mL (≈ 1.39 µM) in series [13]. The same compound came in with a Stability in [4] of 71%. This compound had a logD in [8] of 1.9.
